Source: ChEMBL document CHEMBL4346672, “Antimicrobial and KPC/AmpC inhibitory activity of functionalized benzosiloxaboroles” (Eur J Med Chem, 2019)

What was measured:
Klebsiella pneumoniae [1] = test: Inhibition of beta lactamase CMY-2 in Klebsiella pneumoniae 78 assessed as potentiation of ceftazidime-induced antibacterial activity by measuring ceftazidime MIC at 16 mg/L incubated for 18 hrs by broth dilution method (reference value: >[…] mg/L)
Escherichia coli [2] = test: Inhibition of beta lactamase KPC-3 in Escherichia coli 82 TR assessed as potentiation of meropenem-induced antibacterial activity by measuring meropenem MIC at 16 mg/L incubated for 18 hrs by broth dilution method (reference value: 2 mg/L)
Escherichia coli [3] = test: Inhibition of beta lactamase CMY-2 in Escherichia coli 77 assessed as potentiation of ceftazidime-induced antibacterial activity by measuring ceftazidime MIC at 16 mg/L incubated for 18 hrs by broth dilution method (reference value: […] mg/L)
[4] = biological target: Class A carbapenemase KPC-2 (Escherichia coli) (UniProt A8DS27); test: Inhibition of beta lactamase KPC-2 in Escherichia coli 76 assessed as potentiation of meropenem-induced antibacterial activity by measuring meropenem MIC at 16 mg/L incubated for 18 hrs by broth dilution method (reference value: >[…] mg/L)
Klebsiella pneumoniae [5] = test: Inhibition of beta lactamase KPC-3 in Klebsiella pneumoniae 81 assessed as potentiation of meropenem-induced antibacterial activity by measuring meropenem MIC at 16 mg/L incubated for 18 hrs by broth dilution method (reference value: […] mg/L)
Acinetobacter baumannii [6] = test: Inhibition of beta lactamase OXA-24 in Acinetobacter baumannii 181 assessed as potentiation of ceftazidime-induced antibacterial activity by measuring ceftazidime MIC at 16 mg/L incubated for 18 hrs by broth dilution method (reference value: >[…] mg/L)
Klebsiella pneumoniae [7] = test: Inhibition of beta lactamase KPC-3 in Klebsiella pneumoniae 81 assessed as potentiation of ceftazidime-induced antibacterial activity by measuring ceftazidime MIC at 16 mg/L incubated for 18 hrs by broth dilution method (reference value: >[…] mg/L)
[8] = test system: Klebsiella pneumoniae ATCC BAA-1705; test: Inhibition of beta lactamase KPC-2 in Klebsiella pneumoniae ATCC BAA 1705 assessed as potentiation of ceftazidime-induced antibacterial activity by measuring ceftazidime MIC at 16 mg/L incubated for 18 hrs by broth dilution method
Pseudomonas aeruginosa [9] = test: Inhibition of beta lactamase AmpC in Pseudomonas aeruginosa 700 assessed as potentiation of ceftazidime-induced antibacterial activity by measuring ceftazidime MIC at 16 mg/L incubated for 18 hrs by broth dilution method (reference value: >[…] mg/L)
[10] = test system: Klebsiella pneumoniae 700603; test: Inhibition of extended-spectrum beta lactamase in Klebsiella pneumoniae ATCC 700603 assessed as potentiation of ceftazidime-induced antibacterial activity by measuring diameter of zone inhibition at 0.3 mg incubated for 18 hrs in presence of 10 ug ceftazidime by CLSI disc diffusion method (Rvb=13 mm)
Summary of the method: (§1)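 EUCAST ESBL combination disc test on Mueller-Hinton agar. Zones were compared between a ceftazidime or cefotaxime disc alone and the same disc plus agent at 0.3 mg per disc. Clavulanic acid discs at 0.01 mg per disc served as reference. Plates were incubated at 35 °C for 18 h. A difference of at least 5 mm was counted as inhibition.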

[11] = biological target: Class A carbapenemase KPC-2 (Escherichia coli) (UniProt A8DS27); test: Inhibition of beta lactamase KPC-2 in Escherichia coli 76 assessed as potentiation of ceftazidime-induced antibacterial activity by measuring ceftazidime MIC at 16 mg/L incubated for 18 hrs by broth dilution method (reference value: >[…] mg/L)
Escherichia coli [12] = test: Inhibition of beta lactamase KPC-3 in Escherichia coli 82 TR assessed as potentiation of ceftazidime-induced antibacterial activity by measuring ceftazidime MIC at 16 mg/L incubated for 18 hrs by broth dilution method (reference value: […] mg/L)
Pseudomonas aeruginosa [13] = test: Inhibition of beta lactamase VIM in Pseudomonas aeruginosa 698 assessed as potentiation of ceftazidime-induced antibacterial activity by measuring ceftazidime MIC at 16 mg/L incubated for 18 hrs by broth dilution method (reference value: […] mg/L)
Escherichia coli [14] = test: Inhibition of beta lactamase CMY-2 in Escherichia coli 77 assessed as potentiation of ceftazidime-induced antibacterial activity by measuring diameter of zone inhibition at 0.3 mg incubated for 18 hrs in presence of 30 ug ceftazidime by CLSI disc diffusion method (Rvb=13 mm)
Summary of the method: (§2)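 AmpC combination disc test on Mueller-Hinton agar, following EUCAST guidance and Yagi et al. Inhibition zones were compared between a CAZ-30 disc and a ceftazidime disc plus agent or PBA, each at 0.3 mg per disc. Plates were incubated at 35 °C for 18 h. A zone difference of at least 5 mm was counted as inhibition.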

Klebsiella pneumoniae [15] = test: Inhibition of beta lactamase KPC-2 in Klebsiella pneumoniae 75 assessed as potentiation of ceftazidime-induced antibacterial activity by measuring ceftazidime MIC at 16 mg/L incubated for 18 hrs by broth dilution method (reference value: […] mg/L)
Pseudomonas aeruginosa [16] = test: Inhibition of beta lactamase OXA-15 in Pseudomonas aeruginosa 852 assessed as potentiation of ceftazidime-induced antibacterial activity by measuring ceftazidime MIC at 16 mg/L incubated for 18 hrs by broth dilution method (reference value: >[…] mg/L)
[17] = test system: Klebsiella pneumoniae ATCC BAA-1705; test: Inhibition of beta lactamase KPC-2 in Klebsiella pneumoniae ATCC BAA 1705 assessed as potentiation of meropenem-induced antibacterial activity by measuring meropenem MIC at 16 mg/L incubated for 18 hrs by broth dilution method (reference value: […] mg/L)
[18] = test system: Klebsiella pneumoniae 700603; test: Inhibition of extended-spectrum beta lactamase in Klebsiella pneumoniae ATCC 700603 assessed as potentiation of cefotaxime-induced antibacterial activity by measuring diameter of zone inhibition at 0.3 mg incubated for 18 hrs in presence of 10 ug cefotaxime by CLSI disc diffusion method (Rvb=19 mm); summary of the method: as §1
Acinetobacter baumannii [19] = test: Inhibition of beta lactamase OXA-24 in Acinetobacter baumannii 181 assessed as potentiation of meropenem-induced antibacterial activity by measuring meropenem MIC at 16 mg/L incubated for 18 hrs by broth dilution method (reference value: […] mg/L)
[20] = test system: Klebsiella pneumoniae ATCC BAA-1705; test: Inhibition of beta lactamase KPC in Klebsiella pneumoniae ATCC BAA 1705 assessed as potentiation of meropenem-induced antibacterial activity by measuring diameter of zone inhibition at 0.3 mg incubated for 18 hrs in presence of 10 ug meropenem by CLSI disc diffusion method (Rvb=[…] mm)
Klebsiella pneumoniae [21] = test: Inhibition of beta lactamase SHV-12 in Klebsiella pneumoniae ATCC 700603 assessed as potentiation of ceftazidime-induced antibacterial activity by measuring ceftazidime MIC at 16 mg/L incubated for 18 hrs by broth dilution method (reference value: […] mg/L)
Klebsiella pneumoniae [22] = test: Inhibition of beta lactamase KPC-3 in Klebsiella pneumoniae 83 assessed as potentiation of ceftazidime-induced antibacterial activity by measuring ceftazidime MIC at 16 mg/L incubated for 18 hrs by broth dilution method (reference value: >[…] mg/L)
Pseudomonas aeruginosa [23] = test: Inhibition of beta lactamase AmpC in Pseudomonas aeruginosa MUW 700 assessed as potentiation of ceftazidime-induced antibacterial activity by measuring diameter of zone inhibition at 0.3 mg incubated for 18 hrs in presence of 30 ug ceftazidime by CLSI disc diffusion method (Rvb=11 mm); summary of the method: as §2
Klebsiella pneumoniae [24] = test: Inhibition of beta lactamase KPC-2 in Klebsiella pneumoniae 75 assessed as potentiation of meropenem-induced antibacterial activity by measuring meropenem MIC at 16 mg/L incubated for 18 hrs by broth dilution method (reference value: […] mg/L)
Klebsiella pneumoniae [25] = test: Inhibition of beta lactamase KPC-3 in Klebsiella pneumoniae 83 assessed as potentiation of meropenem-induced antibacterial activity by measuring meropenem MIC at 16 mg/L incubated for 18 hrs by broth dilution method (reference value: […] mg/L)

OB(O)c1ccccc1
MIC (Klebsiella pneumoniae [1]): 32 µg/mL
MIC (Escherichia coli [2]): 0.25 µg/mL
MIC (Escherichia coli [3]): 8 µg/mL
MIC [4]: 32 µg/mL
MIC (Klebsiella pneumoniae [5]): 2 µg/mL
MIC (Acinetobacter baumannii [6]): > 64 µg/mL
MIC (Klebsiella pneumoniae [7]): 16 µg/mL
MIC [8]: 32 µg/mL
MIC (Pseudomonas aeruginosa [9]): 8 µg/mL
inhibition zone (IZ) [10]: 14 mm
MIC [11]: > 64 µg/mL
MIC (Escherichia coli [12]): 8 µg/mL
MIC (Pseudomonas aeruginosa [13]): 64 µg/mL
inhibition zone (IZ) (Escherichia coli [14]): 24 mm
MIC (Klebsiella pneumoniae [15]): 16 µg/mL
MIC (Pseudomonas aeruginosa [16]): > 64 µg/mL
MIC [17]: 16 µg/mL
inhibition zone (IZ) [18]: 19 mm
MIC (Acinetobacter baumannii [19]): > 64 µg/mL
inhibition zone (IZ) [20]: 22 mm
MIC (Klebsiella pneumoniae [21]): 64 µg/mL
MIC (Klebsiella pneumoniae [22]): 16 µg/mL
inhibition zone (IZ) (Pseudomonas aeruginosa [23]): 22 mm
MIC (Klebsiella pneumoniae [24]): 16 µg/mL
MIC (Klebsiella pneumoniae [25]): 8 µg/mL
